Assay results as given in ChEMBL document CHEMBL1649498, “Pharmacological exploitation of an off-target antibacterial effect of the cyclooxygenase-2 inhibitor celecoxib against Francisella tularensis” (Antimicrob Agents Chemother, 2009).
≈ marks a conversion by molar mass, not a printed value. Calls of active or inactive are those of the source. The rule behind the calls is not given here.

Legend:
Francisella novicida [1] = assay: Antibacterial activity against Francisella novicida infected in mouse RAW264.7 cells after 24 hrs by broth microdilution method; type: functional, Francisella tularensis subsp. novicida; settings: Francisella tularensis
In short: (§1)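 F. novicida U112 grown overnight on chocolate agar, suspended in PBS and diluted to 5 × 10⁵ CFU/ml in TSB with 0.025% iron(III) pyrophosphate and 0.1% cysteine HCl. CLSI broth microdilution in triplicate, 1 to 64 μg/ml, 37°C for 24 h. MIC was the lowest concentration with no visible growth.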

Francisella tularensis [2] = assay: Antibacterial activity against Francisella tularensis LVS infected in mouse RAW264.7 cells after 48 hrs by broth microdilution method; type: functional
Francisella novicida [3] = assay: Antibacterial activity against Francisella novicida infected in mouse RAW264.7 cells at 64 ug/ml after 24 hrs by broth microdilution method; type: functional, cell-based; settings: Francisella tularensis subsp. novicida; in short: as §1
Francisella tularensis [4] = assay: Antibacterial activity against Francisella tularensis LVS infected in mouse RAW264.7 cells at 64 ug/ml after 48 hrs by broth microdilution method; type: functional, cell-based
Salmonella typhimurium = assay: Antibacterial activity against Salmonella enterica serovar Typhimurium ATCC 14028 infected in mouse RAW264.7 cells at 64 ug/ml after 24 to 48 hrs by broth microdilution method; type: functional, organism-based; settings: Salmonella enterica subsp. enterica serovar Typhimurium
Francisella tularensis [5] = assay: Antibacterial activity against Francisella tularensis SchuS4 infected in human THP1 cells at 4 ug/ml after 24 hrs by broth microdilution method; type: functional, cell-based; settings: THP-1
Escherichia coli = assay: Antibacterial activity against Escherichia coli ATCC 25922 infected in mouse RAW264.7 cells at 64 ug/ml after 24 to 48 hrs by broth microdilution method; type: functional, organism-based
Francisella novicida [6] = assay: Antibacterial activity against Francisella novicida infected in mouse RAW264.7 cells at 64 ug/ml after 24 hrs by broth microdilution method in presence of 10% human serum albumin; type: functional, cell-based; settings: Francisella tularensis subsp. novicida
Francisella novicida [7] = assay: Antibacterial activity against Francisella novicida infected in mouse RAW264.7 cells at 64 ug/ml after 24 hrs by broth microdilution method in presence of 80% fetal bovine serum; type: functional, cell-based; settings: Francisella tularensis subsp. novicida
In short: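 Broth contained 0, 10, 50 or 80% human AB serum (not albumin) or FBS to probe protein binding. NE means no effect at 64 μg/ml.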

Francisella novicida [8] = assay: Antibacterial activity against Francisella novicida infected in mouse RAW264.7 cells at 64 ug/ml after 24 hrs by broth microdilution method in presence of 80% human serum albumin; type: functional, cell-based; settings: Francisella tularensis subsp. novicida
RAW264.7 = assay: Cytotoxicity against mouse RAW264.7 cells after 8 hrs by MTT assay; type: cell-based; settings: RAW264.7, 8 h
In short: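 RAW 264.7 cells at 2.5 × 10⁴/well, at least 6 wells per group, left overnight. Treated in 5% FBS DMEM with agents in DMSO (0.1% final) for 8 h. Then 0.5 mg/ml MTT for 1 h at 37°C, dye dissolved in DMSO, A570 read. Viability taken as % of vehicle control; IC50 from the dose-response.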

Francisella tularensis [9] = assay: Antibacterial activity against Francisella tularensis SchuS4 infected in mouse RAW264.7 cells after 24 hrs by broth microdilution method; type: functional; settings: SchuS4, 24 h
[10] = Selectivity index, ratio of IC50 for mouse RAW264.7 cells to MIC for Francisella novicida; type: functional
Francisella novicida [11] = assay: Antibacterial activity against Francisella novicida infected in mouse RAW264.7 cells at 64 ug/ml after 24 hrs by broth microdilution method in presence of 50% human serum albumin; type: functional, cell-based; settings: Francisella tularensis subsp. novicida
Francisella tularensis [12] = assay: Antibacterial activity against Francisella tularensis SchuS4 infected in mouse RAW264.7 cells at 64 ug/ml after 24 hrs by broth microdilution method; type: functional, cell-based

Row | Compound | MIC (Francisella novicida [1]) | MIC (Francisella tularensis [2]) | Activity (Francisella novicida [3]) | Activity (Francisella tularensis [4]) | further results
1 | NS(=O)(=O)c1ccc(-n2nc(C(F)(F)F)cc2-c2cccc3ccccc23)cc1 | 16 µg/mL (≈ 38.3 µM) | 8 µg/mL (≈ 19.2 µM) | – | – | –
2 | Cc1cc(C)cc(-c2ccc(-c3cc(C(F)(F)F)nn3-c3ccc(C(N)=O)cc3)cc2)c1 | – | – | inactive | inactive | –
3 | Cc1ccc(-c2cc(C(F)(F)F)nn2-c2ccc(S(N)(=O)=O)cc2)cc1 [CELECOXIB] | 32 µg/mL (≈ 83.9 µM) | 16 µg/mL (≈ 42 µM) | – | – | Activity (Salmonella typhimurium): inactive; Activity (Francisella tularensis [5]): inactive; Activity (Escherichia coli): inactive; Activity (Francisella novicida [6]): inactive; Activity (Francisella novicida [7]): inactive; Activity (Francisella novicida [8]): inactive; IC50 (RAW264.7): 17 µg/mL (≈ 44.6 µM); MIC (Francisella tularensis [9]): 16 µg/mL (≈ 42 µM); Ratio [10]: 0.5; Activity (Francisella novicida [11]): inactive
4 | FC(F)(F)c1cc(-c2ccc3ccc4ccccc4c3c2)n(-c2ccccc2)n1 | – | – | inactive | inactive | –
5 | NC(=O)c1ccc(-n2nc(C(F)(F)F)cc2-c2ccc(-c3ccccc3)cc2)cc1 | 16 µg/mL (≈ 39.3 µM) | 8 µg/mL (≈ 19.6 µM) | – | – | –
6 | Nc1ccc(-n2nc(C(F)(F)F)cc2-c2ccc(-c3cc(Cl)c(Cl)cc3Cl)cc2)cc1 | – | 4 µg/mL (≈ 8.29 µM) | inactive | – | –
7 | NC(=O)c1ccc(-n2nc(C(F)(F)F)cc2-c2ccc(-c3ccc(C(F)(F)F)cc3)cc2)cc1 | – | – | inactive | inactive | –
8 | CC(C)(C)c1ccc(-c2ccc(-c3cc(C(F)(F)F)nn3-c3ccc(C(N)=O)cc3)cc2)cc1 | – | – | inactive | inactive | –
9 | NC(=O)c1ccc(-n2nc(C(F)(F)F)cc2-c2ccc(-c3cc(Cl)cc(Cl)c3)cc2)cc1 | 16 µg/mL (≈ 33.6 µM) | 4 µg/mL (≈ 8.4 µM) | – | – | –
10 | NC(=O)c1ccc(-n2nc(C(F)(F)F)cc2-c2c3ccccc3cc3ccccc23)cc1 | 16 µg/mL (≈ 37.1 µM) | 16 µg/mL (≈ 37.1 µM) | – | – | –
11 | COc1ccc2cc(-c3cc(C(F)(F)F)nn3-c3ccc(N)cc3)ccc2c1 | 16 µg/mL (≈ 41.7 µM) | 16 µg/mL (≈ 41.7 µM) | – | – | –
12 | Nc1ccc(-n2nc(C(F)(F)F)cc2-c2ccc(-c3ccc(Br)cc3)cc2)cc1 | 4 µg/mL (≈ 8.73 µM) | 4 µg/mL (≈ 8.73 µM) | – | – | Activity (Francisella tularensis [12]): Active; IC50 (RAW264.7): 46 µg/mL (≈ 100 µM); Ratio [10]: 11.5
13 | NS(=O)(=O)c1ccc(-n2nc(C(F)(F)F)cc2-c2ccc(-c3cc(Cl)c(Cl)cc3Cl)cc2)cc1 | 2 µg/mL (≈ 3.66 µM) | 1 µg/mL (≈ 1.83 µM) | – | – | IC50 (RAW264.7): 2.4 µg/mL (≈ 4.39 µM); Ratio [10]: 1.2
14 | Cc1ccc(-c2ccc(-c3cc(C(F)(F)F)nn3-c3ccc(C(N)=O)cc3)cc2)cc1 | 8 µg/mL (≈ 19 µM) | 8 µg/mL (≈ 19 µM) | – | – | –
15 | CS(=O)(=O)c1ccc(C2=C(c3ccccc3)C(=O)OC2)cc1 [ROFECOXIB] | – | – | inactive | inactive | Activity (Francisella tularensis [12]): inactive; Activity (Salmonella typhimurium): inactive; Activity (Escherichia coli): inactive
16 | NC(=O)c1ccc(-n2nc(C(F)(F)F)cc2-c2ccc(-c3ccc(Cl)cc3)cc2)cc1 | 4 µg/mL (≈ 9.05 µM) | 2 µg/mL (≈ 4.53 µM) | – | – | IC50 (RAW264.7): 9 µg/mL (≈ 20.4 µM); Ratio [10]: 2.3
17 | CS(=O)(=O)c1ccc(-n2nc(C(F)(F)F)cc2-c2ccc(F)cc2)cc1 | – | – | inactive | inactive | –
18 | CCCCc1ccc(-c2cc(C(F)(F)F)nn2-c2ccc(C(N)=O)cc2)cc1 | 16 µg/mL (≈ 41.3 µM) | 8 µg/mL (≈ 20.7 µM) | – | – | –
19 | Nc1ccc(-n2nc(C(F)(F)F)cc2-c2cccc3ccccc23)cc1 | 16 µg/mL (≈ 45.3 µM) | 8 µg/mL (≈ 22.6 µM) | – | – | –
20 | NS(=O)(=O)c1ccc(-n2nc(C(F)(F)F)cc2-c2ccc(-c3ccc(Cl)cc3)cc2)cc1 | 4 µg/mL (≈ 8.37 µM) | 4 µg/mL (≈ 8.37 µM) | – | – | IC50 (RAW264.7): 4.8 µg/mL (≈ 10 µM); Ratio [10]: 1.2
21 | Cc1ccc(-c2ccc(-c3cc(C(F)(F)F)nn3-c3ccc(S(C)(=O)=O)cc3)cc2)cc1 | – | – | inactive | inactive | –
22 | CCCCc1ccc(-c2ccc(-c3cc(C(F)(F)F)nn3-c3ccc(C(N)=O)cc3)cc2)cc1 | – | – | inactive | inactive | –
23 | Nc1ccc(-n2nc(C(F)(F)F)cc2-c2ccc(-c3ccccc3)cc2)cc1 | 4 µg/mL (≈ 10.5 µM) | 4 µg/mL (≈ 10.5 µM) | – | – | IC50 (RAW264.7): 15 µg/mL (≈ 39.5 µM); Ratio [10]: 3.8
